Key:
[1] = Partition coefficient, log D at pH 7.4; format: physicochemical; conditions: octanol/water
Method in brief: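 Compound in phosphate buffer was shaken with buffer-saturated octanol (3 × 50 inversions). Phases were separated by centrifugation at 300g for 15 min. Both phases were quantified by HPLC, and log D was calculated from peak areas normalized to injection volume.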

[2] = Tmax in CD Sprague-Dawley rat at 3.0 mg/kg, po; format: ADME, organism-based; design: dose 3 mg/kg, route oral; conditions: in vivo
Method in brief: (§1)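 Single iv and oral doses given to male CD Sprague-Dawley rats (1 mg/kg iv, 3 mg/kg po) and male Beagle dogs (1 mg/kg iv, 2 mg/kg po). Vehicle was a DMSO-PEG 200-water (5:45:50) solution. Serial and terminal blood samples were taken at time points up to 7, 12 or 24 h postdose.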

[3] = Volume of distribution in CD Sprague-Dawley rat at 1.0 mg/kg, iv; format: ADME, organism-based; design: dose 1 mg/kg, route intravenous; conditions: in vivo; method in brief: as §1
[4] = Cmax in CD Sprague-Dawley rat at 3.0 mg/kg, po; format: ADME, organism-based; design: dose 3 mg/kg, route oral; conditions: in vivo; method in brief: as §1
[5] = AUC in CD Sprague-Dawley rat at 3.0 mg/kg, po; format: ADME, organism-based; design: dose 3 mg/kg, route oral; conditions: plasma; method in brief: as §1
[6] = AUC in CD Sprague-Dawley rat at 1.0 mg/kg, iv; format: ADME, organism-based; design: dose 1 mg/kg, route intravenous; conditions: plasma; method in brief: as §1
[7] = Half life in CD Sprague-Dawley rat at 1.0 mg/kg, iv; format: ADME, organism-based; design: dose 1 mg/kg, route intravenous; conditions: in vivo; method in brief: as §1
[8] = Tmax in CD Sprague-Dawley rat at 1.0 mg/kg, iv; format: ADME, organism-based; design: dose 1 mg/kg, route intravenous; conditions: in vivo; method in brief: as §1
[9] = Clearance in CD Sprague-Dawley rat at 1.0 mg/kg, iv; format: ADME, organism-based; design: dose 1 mg/kg, route intravenous; conditions: in vivo; method in brief: as §1
[10] = Oral bioavailability in CD Sprague-Dawley rat at 3.0 mg/kg, po; format: ADME, organism-based; conditions: in vivo; method in brief: as §1
[11] = Cmax in CD Sprague-Dawley rat at 1.0 mg/kg, iv; format: ADME, organism-based; design: dose 1 mg/kg, route intravenous; conditions: in vivo; method in brief: as §1
[12] = Ratio of drug level in brain to blood in CD Sprague-Dawley rat at 1 mg/kg, iv after 5 mins; format: ADME, organism-based; design: dose 1 mg/kg, route intravenous; conditions: brain and blood
Method in brief: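 Male CD Sprague-Dawley rats were dosed iv in DMSO-PEG 200-water (5:45:50). Blood and brain were collected 5 min postdose under terminal isoflurane anesthesia. Blood was protein-precipitated; brain was homogenized and extracted. Parent drug was quantified by LCMS/MS.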

[13] = Tmax in Beagle dog at 1.0 mg/kg, iv; format: ADME, organism-based, Canis lupus familiaris; design: dose 1 mg/kg, route intravenous; conditions: in vivo; method in brief: as §1
[14] = AUC in Beagle dog at 2.0 mg/kg, po; format: ADME, organism-based, Canis lupus familiaris; design: dose 2 mg/kg, route oral; conditions: plasma; method in brief: as §1
[15] = Cmax in Beagle dog at 2.0 mg/kg, po; format: ADME, organism-based, Canis lupus familiaris; design: dose 2 mg/kg, route oral; conditions: in vivo; method in brief: as §1
[16] = Half life in Beagle dog at 1.0 mg/kg, iv; format: ADME, organism-based, Canis lupus familiaris; design: dose 1 mg/kg, route intravenous; conditions: in vivo; method in brief: as §1
[17] = Cmax in Beagle dog at 1.0 mg/kg, iv; format: ADME, organism-based, Canis lupus familiaris; design: dose 1 mg/kg, route intravenous; conditions: in vivo; method in brief: as §1
[18] = Oral bioavailability in Beagle dog at 2.0 mg/kg, po; format: ADME, organism-based, Canis lupus familiaris; conditions: in vivo; method in brief: as §1
[19] = Volume of distribution in Beagle dog at 1.0 mg/kg, iv; format: ADME, organism-based, Canis lupus familiaris; design: dose 1 mg/kg, route intravenous; conditions: in vivo; method in brief: as §1
[20] = AUC in Beagle dog at 1.0 mg/kg, iv; format: ADME, organism-based, Canis lupus familiaris; design: dose 1 mg/kg, route intravenous; conditions: plasma; method in brief: as §1
[21] = Tmax in Beagle dog at 2.0 mg/kg, po; format: ADME, organism-based, Canis lupus familiaris; design: dose 2 mg/kg, route oral; conditions: in vivo; method in brief: as §1
[22] = Clearance in Beagle dog at 1.0 mg/kg, iv; format: ADME, organism-based, Canis lupus familiaris; design: dose 1 mg/kg, route intravenous; conditions: in vivo; method in brief: as §1

Compound CC(C)N1CCC(Oc2ccc(N3CCN(C(=O)c4ccc(C#N)cc4)CC3=O)cc2)CC1 has a logD [1] of -0.64.
Compound O=C(c1ccncc1)N1CCN(c2ccc(OCCCN3CCCCC3)cc2)C(=O)C1 has a logD [1] of -1.6.
With O=C(c1cnn2cccnc12)N1CCN(c2ccc(OCCCN3CCCCC3)cc2)C(=O)C1 the logD [1] was -1.1.
In the case of O=C(c1ccc(F)cc1)N1CCN(c2ccc(OCCCN3CCCCCC3)cc2)C(=O)C1, the logD [1] is reported as -0.47.
O=C(c1cc(F)cc(F)c1)N1CCN(c2ccc(OCCCN3CCCCCC3)cc2)C(=O)C1 showed a logD [1] of 0.24.
Compound O=C(c1ccc(F)cc1F)N1CCN(c2ccc(OCCCN3CCCCCC3)cc2)C(=O)C1 has a logD [1] of 0.15.
In the case of C[C@@H]1CCCN1CCCOc1ccc(N2CCN(C(=O)c3ccc(C#N)cc3)CC2=O)cc1.O=CO, the Tmax [2] is reported as 7 h, the Vd [3] is reported as 2.1 L/kg and the Cmax [4] is reported as 0.052 µg/mL. For the same compound, the AUC [5] was 0.441 µg·h/mL, the AUC [6] was 1.19 µg·h/mL and the half-life [7] was 1.8 h. The Tmax [8] was 4.8 min, the clearance [9] was 0.78 L/h/kg and the bioavailability [10] was 7%. It also gave a logD [1] of -0.59 and a Cmax [11] of 0.729 µg/mL.
C[C@@H]1CCCN1CCCOc1ccc(N2CCN(C(=O)c3cc(F)cc(F)c3)CC2=O)cc1 showed a logD [1] of -0.02.
N#Cc1ccc(C(=O)N2CCN(c3ccc(OC4CCN(C5CCC5)CC4)cc3)C(=O)C2)cc1.O=CO showed a Kp at 5 min [12] of 0.2, a Tmax [2] of 1 h and a Tmax [13] of 4.8 min. It also gave a Vd [3] of 2.2 L/kg, a Cmax [4] of 0.149 µg/mL and an AUC [5] of 1.15 µg·h/mL. It also gave an AUC [14] of 1.54 µg·h/mL, a Cmax [15] of 0.294 µg/mL and a half-life [16] of 2.3 h. For the same compound, the Cmax [17] was 0.419 µg/mL, the AUC [6] was 0.601 µg·h/mL and the bioavailability [18] was 69%. The half-life [7] was 1.4 h, the Vd [19] was 2.3 L/kg and the AUC [20] was 1.1 µg·h/mL. For the same compound, the Tmax [21] was 1 h, the Tmax [8] was 4.8 min and the clearance [22] was 0.9 L/h/kg. It also gave a clearance [9] of 1.62 L/h/kg, a logD [1] of 0.38 and a Cmax [11] of 0.35 µg/mL.
In the case of O=C(c1cc(F)cc(F)c1)N1CCN(c2ccc(OC3CCN(C4CCC4)CC3)cc2)C(=O)C1, the logD [1] is reported as 0.99.
In the case of C[C@@H]1CCCN1CCCOc1ccc(N2CCN(C(=O)c3ccc(F)cc3F)CC2=O)cc1.O=CO, the Kp at 5 min [12] is reported as 0.2, the Tmax [2] is reported as 4 h and the Tmax [13] is reported as 4.8 min. For the same compound, the Vd [3] was 2 L/kg, the Cmax [4] was 0.109 µg/mL and the AUC [5] was 0.753 µg·h/mL. For the same compound, the AUC [14] was 4.8 µg·h/mL, the Cmax [15] was 0.734 µg/mL and the half-life [16] was 4.3 h. The Cmax [17] was 0.414 µg/mL, the AUC [6] was 0.682 µg·h/mL and the bioavailability [18] was 100%. It also gave a half-life [7] of 1.1 h, a Vd [19] of 2.3 L/kg and an AUC [20] of 2.16 µg·h/mL. For the same compound, the Tmax [21] was 4 h, the Tmax [8] was 4.8 min and the clearance [22] was 0.39 L/h/kg. It also gave a clearance [9] of 1.86 L/h/kg, a bioavailability [10] of 48% and a logD [1] of -0.08. For the same compound, the Cmax [11] was 0.291 µg/mL.
C[C@H]1CCCN1CCCOc1ccc(N2CCN(C(=O)c3ccc(F)cc3)CC2=O)cc1 showed a logD [1] of -0.18.
Compound O=C(c1ccc(F)cc1F)N1CCN(c2ccc(OC3CCN(C4CCC4)CC3)cc2)C(=O)C1 has a logD [1] of 0.95.
For C[C@H]1CCCN1CCCOc1ccc(N2CCN(C(=O)c3ccc(C#N)cc3)CC2=O)cc1, the logD [1] was -0.6.
With C[C@H]1CCCN1CCCOc1ccc(N2CCN(C(=O)c3ccc(F)cc3F)CC2=O)cc1 the logD [1] was -0.13.
Compound O=C(c1ccc(Cl)cc1)N1CCN(c2ccc(OC3CCN(C4CCCC4)CC3)cc2)C(=O)C1 has a logD [1] of 1.52.
With O=C(c1ccc(F)cc1)N1CCN(c2ccc(OC3CCN(C4CCCC4)CC3)cc2)C(=O)C1 the logD [1] was 0.88.
N#Cc1ccc(C(=O)N2CCN(c3ccc(OC4CCN(C5CCCC5)CC4)cc3)C(=O)C2)cc1 showed a logD [1] of 0.37.
With O=C(c1ccc(F)cc1)N1CCN(c2ccc(OCCCN3CCCCC3)cc2)C(=O)C1 the half-life [16] was 4.3 h, the Vd [19] was 2.9 L/kg and the clearance [22] was 0.54 L/h/kg. For the same compound, the “Log D” value [1] was 0.11.
For N#Cc1ccc(C(=O)N2CCN(c3ccc(OCCCN4CCCC4)cc3)C(=O)C2)cc1, the logD [1] was -1.07.
With CS(=O)(=O)c1ccc(C(=O)N2CCN(c3ccc(OC4CCN(C5CCCC5)CC4)cc3)C(=O)C2)cc1 the logD [1] was -0.46.
Work on O=C(c1ccc(F)cc1)N1CCN(c2ccc(OCCCN3CCCCC3)cc2)C(=O)C1.O=CO yielded a Kp at 5 min [12] of 0.3, a Tmax [2] of 3 h and a Tmax [13] of 4.8 min. For the same compound, the Vd [3] was 2.4 L/kg, the Cmax [4] was 0.155 µg/mL and the AUC [5] was 0.805 µg·h/mL. The AUC [14] was 3.09 µg·h/mL, the Cmax [15] was 0.4 µg/mL and the Cmax [17] was 0.53 µg/mL. The AUC [6] was 0.437 µg·h/mL, the bioavailability [18] was 86% and the half-life [7] was 1.5 h. The AUC [20] was 1.57 µg·h/mL, the Tmax [21] was 0.75 h and the Tmax [8] was 4.8 min. It also gave a clearance [9] of 2.22 L/h/kg, a bioavailability [10] of 61% and a logD [1] of 0.12. It also gave a Cmax [11] of 0.3 µg/mL.
In the case of CS(=O)(=O)c1ccc(C(=O)N2CCN(c3ccc(OCCCN4CCCCC4)cc3)C(=O)C2)cc1, the logD [1] is reported as -1.19.
Work on O=C(c1ccc(F)cc1F)N1CCN(c2ccc(OCCCN3CCCC3)cc2)C(=O)C1 yielded a logD [1] of -0.45.
